Measured values from ChEMBL document CHEMBL1133641, “A new class of potential chloroquine-resistance reversal agents for Plasmodia: syntheses and biological evaluation of 1-(3'-diethylaminopropyl)-3-(substituted phenylmethylene)pyrrolidines” (2000).
Activity calls are given as the source filed them. No cut-off for these calls is given here.

Legend:
[1] = system: Plasmodium yoelii nigeriensis; experiment: In Vitro inhibition of Heme Oxygenase in Cell-free parasite Plasmodium yoelii at concentration 50 uM; format: functional
Procedure, shortened: (§1)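 Heme oxygenase activity was measured as bilirubin formation in a post-mitochondrial fraction. The parasite enzyme came from cell-free P. yoelii, isolated from infected blood by density gradient centrifugation and saponin lysis. The host enzyme came from infected liver. Compounds were tested at 10–100 µM and preincubated for 10 min before the reaction was started.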

[2] = system: Plasmodium yoelii nigeriensis; experiment: In Vitro evaluation on percentage inhibition in Heme Oxygenase at concentration 100(uM) of Cell-free parasite Plasmodium yoelii; format: functional; procedure, shortened: as §1
[3] = In Vitro evaluation on percentage inhibition in Heme Oxygenase at concentration 100 (uM) of infected host; procedure, shortened: as §1
[4] = In Vitro evaluation on percentage inhibition in Heme Oxygenase at concentration 50(uM) of infected host; procedure, shortened: as §1
[5] = target: T1, Glutathione S-transferase (Plasmodium yoelii yoelii) (UniProt Q7REH6); experiment: Inhibition of Glutathione S-transferase in Plasmodium yoelii nigeriensis isolated from infected mice (Mus musculus) (oral); NI denotes nil inhibition
T1 sequence (whole entry): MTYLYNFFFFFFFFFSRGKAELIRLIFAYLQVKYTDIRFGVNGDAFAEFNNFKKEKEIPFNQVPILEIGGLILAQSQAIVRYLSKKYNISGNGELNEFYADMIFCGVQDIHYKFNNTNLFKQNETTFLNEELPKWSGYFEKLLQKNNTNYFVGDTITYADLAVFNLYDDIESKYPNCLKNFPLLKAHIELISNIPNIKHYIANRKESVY
Procedure, shortened: (§2)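 Swiss albino mice carried P. yoelii nigeriensis tolerant to CQ up to 120 mg/kg. They received compound orally at 15 mg/kg body wt for 5 days. Parasites were then isolated from blood by density gradient centrifugation and saponin lysis, and enzyme inhibition was measured as percent inhibition.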

Mus musculus [6] = species on record: Mus musculus; experiment: In Vitro inhibition of Heme Oxygenase in Plasmodium yoelii (host) at concentration 10 uM; format: functional; procedure, shortened: as §1
Mus musculus [7] = species on record: Mus musculus; experiment: In Vitro inhibition of Heme Oxygenase in Plasmodium yoelii (host) at concentration 100 uM; format: functional
Procedure, shortened: (§3)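 In vitro heme oxygenase, cell-free: post-mitochondrial fractions of P. yoelii parasites and of infected host liver. Test compounds at 10-100 µM were preincubated 10 min in the assay system before the enzyme reaction started. Activity was followed as bilirubin formation and expressed as % inhibition.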

Mus musculus [8] = species on record: Mus musculus; experiment: In Vitro inhibition of Heme Oxygenase in Plasmodium yoelii (host) at concentration 50 uM; format: functional; procedure, shortened: as §3
[9] = system: Plasmodium yoelii nigeriensis; experiment: In Vitro inhibition of Heme Oxygenase in Cell-free parasite Plasmodium yoelii at concentration 10 uM; format: functional; procedure, shortened: as §1
[10] = system: Plasmodium yoelii nigeriensis; experiment: In Vitro inhibition of Heme Oxygenase in Cell-free parasite Plasmodium yoelii at concentration 100 uM; format: functional; procedure, shortened: as §1
[11] = system: Plasmodium yoelii nigeriensis; experiment: Inhibition of heme oxygenase in Plasmodium yoelii nigeriensis isolated from infected mice (Mus musculus) (oral); NI denotes no inhibition; format: functional, organism-based; procedure, shortened: as §2

| inhibition [3] | inhibition [4] | NI [5] | SMILES | inhibition [1] | inhibition [2] | inhibition (Mus musculus [6]) | inhibition (Mus musculus [7]) | inhibition (Mus musculus [8]) | inhibition [9] | inhibition [10] | NI [11] |
| --- | --- | --- | --- | --- | --- | --- | --- | --- | --- | --- | --- |
| 84% | 41% |  | COc1ccc([C@@H]2Sc3ccccc3N(CCN(C)C)C(=O)[C@@H]2OC(C)=O)cc1 | 12.5% | 29% |  |  |  |  |  |  |
|  |  | No inhibition | CCN(CC)CCCN1CC/C(=C\c2ccc(OCc3ccccc3)cc2)C1 | 37% |  | 24% | 69% | 63% | 28% | 64% | inactive |
